Results published in ChEMBL document CHEMBL1153959, “QSAR analysis of pyrazolidine-3,5-diones derivatives as Dyrk1A inhibitors” (Bioorg Med Chem Lett, 2009).

Columns and labels:
[1] = target: Dual specificity tyrosine-phosphorylation-regulated kinase 1A (Mus musculus) (UniProt Q61214); experiment: Inhibition of Dyrk1 autophosphorylation
[2] = target: Glycogen synthase kinase-3 beta (Homo sapiens) (UniProt P49841); experiment: Inhibition of human GSK3-beta at 10 uM; parameters: scale not given: the % may be the effect or the level left
Glycogen synthase kinase-3 beta (Homo sapiens), sequence (P49841 whole entry, looked up): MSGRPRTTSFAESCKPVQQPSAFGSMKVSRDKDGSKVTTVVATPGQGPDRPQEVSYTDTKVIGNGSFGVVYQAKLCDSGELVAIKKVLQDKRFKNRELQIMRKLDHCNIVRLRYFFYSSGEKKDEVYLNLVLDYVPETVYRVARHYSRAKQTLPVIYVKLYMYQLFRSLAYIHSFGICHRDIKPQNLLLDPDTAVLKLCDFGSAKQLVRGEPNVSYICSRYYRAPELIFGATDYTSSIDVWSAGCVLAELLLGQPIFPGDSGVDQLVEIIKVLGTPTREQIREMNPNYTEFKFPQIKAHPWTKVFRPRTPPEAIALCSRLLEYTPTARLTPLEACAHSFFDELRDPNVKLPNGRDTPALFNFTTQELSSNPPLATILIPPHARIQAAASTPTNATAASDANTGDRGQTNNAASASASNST
Procedure, shortened: (§1)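 Each human kinase was assayed with ATP at that kinase's own Km value. Activity was expressed as a percentage of control incubations run without inhibitor. Values are means of duplicate determinations with SD.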

[3] = target: Cyclin-dependent kinase 5/CDK5 activator 1 (Homo sapiens) (UniProt Q00535+Q15078); experiment: Inhibition of human CDK5/p35 at 10 uM; format: protein-complex assay; parameters: scale not given: the % may be the effect or the level left
Cyclin-dependent kinase 5/CDK5 activator 1 (Homo sapiens), sequence (Q00535 whole entry): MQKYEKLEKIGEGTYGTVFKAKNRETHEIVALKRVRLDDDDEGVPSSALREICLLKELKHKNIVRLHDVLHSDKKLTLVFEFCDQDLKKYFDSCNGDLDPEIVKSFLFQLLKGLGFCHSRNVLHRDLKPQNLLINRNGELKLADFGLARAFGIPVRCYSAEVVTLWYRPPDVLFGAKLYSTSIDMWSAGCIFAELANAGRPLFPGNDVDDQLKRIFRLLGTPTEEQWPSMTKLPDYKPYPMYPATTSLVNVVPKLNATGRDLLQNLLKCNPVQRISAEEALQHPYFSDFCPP
Cyclin-dependent kinase 5/CDK5 activator 1 (Homo sapiens), sequence (Q15078 99-307 partner limits assumed): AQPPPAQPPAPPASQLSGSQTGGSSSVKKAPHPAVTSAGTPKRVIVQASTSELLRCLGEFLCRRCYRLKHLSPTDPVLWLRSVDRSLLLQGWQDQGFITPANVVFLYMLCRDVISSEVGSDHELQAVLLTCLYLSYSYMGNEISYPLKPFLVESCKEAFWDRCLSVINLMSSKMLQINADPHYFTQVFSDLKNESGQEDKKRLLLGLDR
Procedure, shortened: as §1

Homo sapiens = species on record: Homo sapiens; experiment: Inhibition of human PKA at 10 uM; parameters: scale not given: the % may be the effect or the level left
Procedure, shortened: as §1

[4] = target: MAP kinase-activated protein kinase 2 (Homo sapiens) (UniProt P49137); experiment: Inhibition of human MAPK2 at 10 uM; parameters: scale not given: the % may be the effect or the level left
MAP kinase-activated protein kinase 2 (Homo sapiens), sequence (P49137 whole entry, looked up): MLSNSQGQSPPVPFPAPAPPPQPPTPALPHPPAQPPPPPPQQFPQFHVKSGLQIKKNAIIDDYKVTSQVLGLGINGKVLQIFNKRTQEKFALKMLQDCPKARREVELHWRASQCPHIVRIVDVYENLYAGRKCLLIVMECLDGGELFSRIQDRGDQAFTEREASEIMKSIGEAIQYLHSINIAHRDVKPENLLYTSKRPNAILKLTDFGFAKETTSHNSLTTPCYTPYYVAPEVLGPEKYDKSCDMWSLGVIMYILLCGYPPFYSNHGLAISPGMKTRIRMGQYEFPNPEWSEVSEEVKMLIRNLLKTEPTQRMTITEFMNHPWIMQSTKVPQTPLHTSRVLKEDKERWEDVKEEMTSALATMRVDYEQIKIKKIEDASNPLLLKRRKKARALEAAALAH
Procedure, shortened: as §1

[5] = target: Dual specificity protein kinase CLK3 (Homo sapiens) (UniProt P49761); experiment: Inhibition of human CLK3 at 10 uM; parameters: scale not given: the % may be the effect or the level left
Dual specificity protein kinase CLK3 (Homo sapiens), sequence (P49761 whole entry, looked up): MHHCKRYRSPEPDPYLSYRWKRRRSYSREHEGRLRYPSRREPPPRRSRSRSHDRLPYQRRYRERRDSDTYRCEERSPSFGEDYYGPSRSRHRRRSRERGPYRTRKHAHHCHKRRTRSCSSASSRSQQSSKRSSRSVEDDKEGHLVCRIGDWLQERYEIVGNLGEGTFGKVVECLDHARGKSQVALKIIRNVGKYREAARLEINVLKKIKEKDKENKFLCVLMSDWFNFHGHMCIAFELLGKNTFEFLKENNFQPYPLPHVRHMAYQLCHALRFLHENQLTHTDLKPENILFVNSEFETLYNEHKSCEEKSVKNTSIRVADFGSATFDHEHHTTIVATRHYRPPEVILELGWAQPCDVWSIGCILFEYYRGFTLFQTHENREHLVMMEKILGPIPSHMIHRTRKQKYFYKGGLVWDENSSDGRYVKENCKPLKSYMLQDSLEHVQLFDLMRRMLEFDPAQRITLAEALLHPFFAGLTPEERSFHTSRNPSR
Procedure, shortened: as §1

[6] = target: Mitogen-activated protein kinase 10 (Homo sapiens) (UniProt P53779); experiment: Inhibition of human JNK3 at 10 uM; parameters: scale not given: the % may be the effect or the level left
Mitogen-activated protein kinase 10 (Homo sapiens), sequence (P53779 whole entry): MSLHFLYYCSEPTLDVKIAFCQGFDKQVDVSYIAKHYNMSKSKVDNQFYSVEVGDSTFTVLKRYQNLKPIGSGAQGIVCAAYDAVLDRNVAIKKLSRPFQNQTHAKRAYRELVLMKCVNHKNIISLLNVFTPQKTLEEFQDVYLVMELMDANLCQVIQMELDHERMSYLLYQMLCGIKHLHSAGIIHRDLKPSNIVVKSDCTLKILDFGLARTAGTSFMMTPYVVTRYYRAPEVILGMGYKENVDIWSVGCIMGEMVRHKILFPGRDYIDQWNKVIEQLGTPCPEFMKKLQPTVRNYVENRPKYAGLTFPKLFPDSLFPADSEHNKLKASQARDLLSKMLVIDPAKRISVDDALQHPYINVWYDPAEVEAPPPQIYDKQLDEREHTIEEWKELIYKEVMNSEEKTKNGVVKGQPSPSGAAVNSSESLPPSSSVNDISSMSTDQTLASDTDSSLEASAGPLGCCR
Procedure, shortened: as §1

[7] = target: T1, Dual specificity tyrosine-phosphorylation-regulated kinase 2 (Homo sapiens) (UniProt Q92630); experiment: Inhibition of human DYRK2 at 10 uM; parameters: scale not given: the % may be the effect or the level left
T1 sequence (whole entry): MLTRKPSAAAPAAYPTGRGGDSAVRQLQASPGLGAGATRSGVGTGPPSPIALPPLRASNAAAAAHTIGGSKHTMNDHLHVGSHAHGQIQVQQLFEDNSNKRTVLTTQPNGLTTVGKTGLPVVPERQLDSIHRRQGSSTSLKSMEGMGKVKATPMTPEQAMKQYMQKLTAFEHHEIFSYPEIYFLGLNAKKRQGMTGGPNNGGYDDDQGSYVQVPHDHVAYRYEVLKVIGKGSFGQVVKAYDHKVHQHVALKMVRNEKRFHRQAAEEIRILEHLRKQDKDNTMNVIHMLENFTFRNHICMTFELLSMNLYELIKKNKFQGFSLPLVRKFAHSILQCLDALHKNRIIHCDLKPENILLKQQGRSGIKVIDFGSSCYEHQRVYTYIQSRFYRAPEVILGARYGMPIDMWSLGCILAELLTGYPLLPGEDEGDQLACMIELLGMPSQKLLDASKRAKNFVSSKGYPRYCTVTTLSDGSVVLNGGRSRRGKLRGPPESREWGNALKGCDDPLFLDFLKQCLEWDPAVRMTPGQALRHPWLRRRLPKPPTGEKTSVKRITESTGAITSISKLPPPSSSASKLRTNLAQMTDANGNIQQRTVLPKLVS
Procedure, shortened: as §1

[8] = target: Protein kinase C alpha type (Homo sapiens) (UniProt P17252); experiment: Inhibition of human PKCalpha at 10 uM; parameters: scale not given: the % may be the effect or the level left
Procedure, shortened: as §1

IC50 [1] | Compound | other results
15 µM | O=C1NN(c2ccc(Cl)c(Cl)c2)C(=O)/C1=C/c1cccc(Cl)c1Cl | 
2.5 µM | O=C1NN(c2ccc(Cl)c(Cl)c2)C(=O)/C1=C/c1ccc(O)cc1 | 
0.6 µM | O=C1NN(c2ccc(Cl)c(Cl)c2)C(=O)/C1=C/c1ccc(O)c([N+](=O)[O-])c1 | Activity [2]: 102%; Activity [3]: 91%; Activity (Homo sapiens): 72%; Activity [4]: 105%; Activity [5]: 75%; Activity [6]: 94%; Activity [7]: 17%; Activity [8]: 82%
> 50 µM | O=C1NN(c2ccc(Cl)c(Cl)c2)C(=O)/C1=C/c1ccccc1 | 
20 µM | O=C1NN(c2ccc(Cl)c(Cl)c2)C(=O)/C1=C/c1ccc(Cl)cc1 | 
> 50 µM | O=C1NN(c2ccc(Cl)c(Cl)c2)C(=O)/C1=C/c1ccccc1[N+](=O)[O-] | 
> 50 µM | O=C1NN(c2ccc(Cl)c(Cl)c2)C(=O)/C1=C/c1ccccc1F | 
> 50 µM | COc1cccc(/C=C2\C(=O)NN(c3ccc(Cl)c(Cl)c3)C2=O)c1 | 
20 µM | O=C1NN(c2ccc(Cl)c(Cl)c2)C(=O)/C1=C/c1ccccc1Cl | 
> 50 µM | COc1ccccc1/C=C1\C(=O)NN(c2ccc(Cl)c(Cl)c2)C1=O | 

More lines, now with the values behind:

Compound | IC50 [1] | other results
COc1ccc(/C=C2\C(=O)NN(c3ccc(Cl)c(Cl)c3)C2=O)cc1OC | > 50 µM | 
O=C1NN(c2ccc(Cl)c(Cl)c2)C(=O)/C1=C/c1cc(O)cc(O)c1 | > 50 µM | 
O=C1NN(c2ccc(Cl)c(Cl)c2)C(=O)/C1=C/c1ccc(F)c(F)c1 | 5 µM | 
COc1cc(/C=C2\C(=O)NN(c3ccc(Cl)c(Cl)c3)C2=O)cc(OC)c1 | 20 µM | 
COc1ccc(N2NC(=O)/C(=C\c3ccccc3F)C2=O)cc1 | > 50 µM | 
COc1ccc(N2NC(=O)/C(=C\c3ccc(OC)c(O)c3)C2=O)cc1 | > 50 µM | 
COc1cc(/C=C2\C(=O)NN(c3ccc(Cl)c(Cl)c3)C2=O)ccc1O | 2.5 µM | 
COc1ccc(N2NC(=O)/C(=C\c3cc(O)cc(O)c3)C2=O)cc1 | > 50 µM | 
COc1ccc(N2NC(=O)/C(=C\c3ccc(O)c(OC)c3)C2=O)cc1 | 1.2 µM | 
COc1ccc(N2NC(=O)/C(=C\c3cccc(OC)c3)C2=O)cc1 | > 50 µM | 
COc1cc(/C=C2\C(=O)NN(c3ccc(Cl)c(Cl)c3)C2=O)cc(OC)c1O | > 50 µM | 
COc1ccc(N2NC(=O)/C(=C\c3cc(OC)c(O)c(OC)c3)C2=O)cc1 | > 50 µM | 
O=C1NN(c2ccc(Cl)c(Cl)c2)C(=O)/C1=C/c1c(Cl)cccc1Cl | > 50 µM | 
COc1cc(/C=C2\C(=O)NN(c3ccc(C#N)cc3)C2=O)ccc1O | 0.6 µM | Activity [2]: 76%; Activity [3]: 104%; Activity (Homo sapiens): 69%; Activity [4]: 110%; Activity [5]: 93%; Activity [6]: 93%; Activity [7]: 78%; Activity [8]: 77%
COc1ccc(N2NC(=O)/C(=C\c3cc(OC)cc(OC)c3)C2=O)cc1 | > 50 µM | 
COc1ccc(/C=C2\C(=O)NN(c3ccc(C#N)cc3)C2=O)cc1O | > 50 µM | 
COc1ccccc1/C=C1\C(=O)NN(c2ccc(C#N)cc2)C1=O | 40 µM | 
COc1ccc(/C=C2\C(=O)NN(c3ccc(Cl)c(Cl)c3)C2=O)c(OC)c1 | > 50 µM | 
COc1ccc(/C=C2\C(=O)NN(c3ccc(Cl)c(Cl)c3)C2=O)cc1O | > 50 µM | 
COc1ccc(N2NC(=O)/C(=C\c3cccc(Cl)c3Cl)C2=O)cc1 | > 50 µM | 
COc1ccc(N2NC(=O)/C(=C\c3ccccc3OC)C2=O)cc1 | > 50 µM | 
COc1ccccc1/C=C1\C(=O)NN(c2ccc(F)cc2)C1=O | > 50 µM | 
COc1ccc(/C=C2\C(=O)NN(c3ccc(Cl)c(Cl)c3)C2=O)cc1 | > 50 µM | 
